Screens: PubChem BioAssay, several laboratories
AP ELISA ortho: alternative complement pathway inhibitors, primary screen, biochemical, ELISA, human serum, orthogonally pooled compounds. inhibition, % at 5 µM. LPS-coated ELISA, C3 deposition; tested in compound mixtures. actives 0.08% (n = 62,000);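 active means inhibition above 30% in each of the two pooled mixtures holding the compound, so the lower value exceeds 30%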;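 further: 0% = serum in Mg-EGTA without compound and 100% = EDTA serum blank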
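Test system: human serum alternative complement pathway, C3 deposition on LPS-coated wells; also added: Plate-bound LPS; doses: 5 µM per compound in ten-compound mixtures; schedule: 1 h at 37 °C; detection: Anti-C3 ELISA, OD 450 nm; evaluation: percent inhibition of C3 deposition onto LPS; repeats: two pool placements per compound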
D1 allo mod: D1 CRE-luciferase signal change, two-sided – cell-based, HEK293 D1, dopamine EC30, D1 allosteric modulator project, primary screen. B-score at 10 µM. dopamine EC30 potentiation; actives deviate in either direction. actives 5.9% (n = 58,000). D(1A) dopamine receptor (Homo sapiens), P21728;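 active means luminescence count or its row- and column-corrected plate score outside the 99.7% band of the plate's sample wells, on either side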
M1 antag: antagonists of rat M1 muscarinic receptor; Muscarinic acetylcholine receptor M1 (Rattus norvegicus), P08482; actives 3.4% (n = 64,000); CHO-M1 cells, Fluo-4 calcium, ACh EC80 antagonist mode; hits give low values; B-score at 10 µM;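 active means calcium fluorescence response, raw or row-and-column corrected B-score, differing from the plate sample mean either way at a set confidence level, mostly lower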
Target sequence (P08482 whole entry, looked up): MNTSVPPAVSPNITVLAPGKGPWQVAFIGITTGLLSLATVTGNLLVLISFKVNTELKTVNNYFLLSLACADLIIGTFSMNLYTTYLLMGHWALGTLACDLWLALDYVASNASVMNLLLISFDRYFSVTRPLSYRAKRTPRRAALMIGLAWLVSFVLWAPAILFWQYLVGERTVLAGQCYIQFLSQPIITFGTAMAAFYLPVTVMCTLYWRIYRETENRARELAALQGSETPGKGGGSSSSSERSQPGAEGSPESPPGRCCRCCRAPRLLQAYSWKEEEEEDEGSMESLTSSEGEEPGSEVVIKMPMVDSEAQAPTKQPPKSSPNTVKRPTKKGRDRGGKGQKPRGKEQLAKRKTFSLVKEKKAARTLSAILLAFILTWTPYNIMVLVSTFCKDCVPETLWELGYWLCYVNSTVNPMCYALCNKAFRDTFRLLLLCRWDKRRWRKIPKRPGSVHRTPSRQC
Htt clearance: clearance of mutant huntingtin inclusions, primary screen, imaging, HeLa Exon1htt(103Q)mCFP, confocal imaging | aggregate imaging; zero = plate's median compound well | inhibition, % at 1.5 µM | actives 0.42% (n = 47,000);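 active means inhibition of aggregate fluorescence above about 70%, also judged a hit by eye on the cell image, limit read from the data, passing the limit was not always enough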;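 further: cells exposed to compound for three days before fixation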
M1 ag: M1 muscarinic receptor agonists, primary screen, CHO-M1 cells, Fluo-4 calcium, agonist mode; Fluo-4 calcium fluorescence; hits give high values; actives 3% (n = 64,000); B-score at 10 µM;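 active means fluorescence rise, raw or as B-score row- and column-corrected plate score, outside the 99.7% band of its plate's samples, either direction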
M1 antag confirm: rat M1 muscarinic receptor antagonists, confirmation, CHO cells, Fluo-4 calcium, duplicate | shares compounds with M1 antag | ACh EC80 antagonism; hits give low values | calcium response (max-min fluorescence) at 10 µM | actives 43% (n = 1,700);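 active means calcium response below the same-plate mean of wells given acetylcholine alone at its 80%-effect dose, minus 3 SD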;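 further: raw fluorescence intensity difference in arbitrary instrument units and not normalized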
mGluR4 antag: human mGluR4 response to M1 antagonist hits, M1 allosteric modulator project, cell-based, antagonist mode, secondary assay 1; shares compounds with M1 antag; CHO-mGluR4 calcium flux, Fluo-4 fluorescence, glutamate EC80; hits give low values; fluorescence response (max-min) at 10 µM; actives 0.9% (n = 1,700);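 active means fluorescence response below the plate's average for near-maximal glutamate wells, less 3 SD of those wells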;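 further: raw unnormalized fluorescence span taken in the window right after glutamate addition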
* marks the source's active call; other numbers are inactive results; ? = inconclusive; / = no result shown. The list is not random: actives were taken first. Their share in the collection is about 9%.

SMILES | AP ELISA ortho | D1 allo mod | M1 antag | Htt clearance | M1 ag | M1 antag confirm | mGluR4 antag
COc1ccc(-n2c(SCCC#N)nnc2-c2cc(Cl)ccc2OC)cc1Cl | 2.8 | 1.86 | -0.0125 | -15.5 | 0.103 | / | /
COc1ccc(CNC(=O)C2CCCN(S(=O)(=O)c3c(C)nn(C)c3C)C2)cc1 (centres undefined) | 19.0 | -0.337 | 0.499 | -11.7 | 0.0626 | / | /
COc1ccc(CSc2nnc(SCc3ccc([N+](=O)[O-])cc3)s2)cc1 | / | / | / | 9.4 | / | / | /
Clc1ccc(OCc2nnc(SCCN3CCCCC3)n2Cc2ccco2)cc1 | 5.4 | -2 | -12.8* | / | 0.175 | 20.7* | 247
CN(C(=O)c1cccc(C#N)c1)c1nnc(-c2ccccn2)s1 | -3.8 | -0.0102 | 0.197 | 10.9 | 0.00485 | / | /
CCOc1ccccc1N1CCN(Cc2cccc(OC)c2OC)CC1 | 8.3 | -0.892 | -0.216 | 50.8 | -0.0241 | / | /
O=C(CCNS(=O)(=O)c1cccc2nonc12)N1CCN(c2cccc(Cl)c2)CC1 | 10.1 | / | -3.13* | / | 0.187 | 253* | 251
O=C(NCCCn1ccnc1)C1c2ccccc2Oc2ccccc21 | 6.6 | -2.46* | -5.99* | / | 0.744 | 309* | 228
COCCCNc1nc2c(c(=O)[nH]c(=O)n2C)n1CC(O)COc1ccccc1C (centres undefined) | 17.9 | 0.192 | -3.57* | -184.0 | -0.29 | 594 | 241
Cc1noc(C)c1COC(=O)c1cccnc1SCC(=O)Nc1ccc2c(c1)OCO2 | 4.9 | 2 | -6.2* | -16.5 | -1.61 | 132* | 242
CCOC(=O)c1c(CN2CCN(C)CC2)oc2ccc(O)cc12 | 7.7 | -0.149 | -1.04 | 20.0 | 0.076 | / | /
Cc1nc(NC2=NCN(CC3CCCO3)CN2)nc2ccccc12 (centres undefined) | 10.5 | -0.0699 | -8.91* | / | -0.204 | 108* | 209
CCOC(=O)c1ccc(N2C(=O)C3C(C2=O)C(C(=O)c2ccc(Cl)cc2)N2CCCC32)cc1 (centres undefined) | 2.8 | 0.744 | -1.67* | -181.1 | 0.335 | 514 | 218
C[C@H](NC(=O)C1(c2ccccc2)CCN(C(=O)[C@H]2CSCN2C(=O)OC(C)(C)C)CC1)C(=O)O | 22.7 | 0.0257 | -0.806 | / | -0.849 | / | /
CCn1c(=O)c(C(C)=O)nc2ccccc21 | 14.0 | 1.02 | 0.433 | -53.4 | -0.255 | / | /
CCCn1c(=N)c(C(=O)NCc2ccc3c(c2)OCO3)cc2c(=O)n3cccc(C)c3nc21 | -2.4 | 0.532 | -10.3* | 8.6 | 2.6 | 54.2* | 240
Cc1onc(-c2c(Cl)cccc2Cl)c1C(=O)Nc1ccc2c(c1)OCCO2 | -12.2 | 0.522 | -3.06* | -12.3 | -0.627 | 424* | 235
CCN(CC)Cc1cc(CC(C(N)=O)C(N)=O)ccc1OC | 12.0 | -0.108 | -2.49* | ? | 1.07 | 672 | 224
COc1ccc(NC(=O)CSc2nnc(Cc3cccn3C)n2CCc2ccccc2)cc1OC | 17.6 | -1.07 | 0.544 | 30.9 | 0.816 | / | /
COc1cc(-c2nc(-c3ccccn3)no2)cc(OC)c1OC | 21.4 | / | 0.344 | / | 0.109 | / | /
COc1ccc(N=c2oc3c(OC)cccc3cc2C(=O)NCc2ccco2)c(OC)c1 | 1.6 | -0.83 | -0.0205 | -3.3 | -0.37 | / | /
Cc1nn(C)c(C)c1S(=O)(=O)N1CCCC(C(=O)N2CCN(c3ccccc3)CC2)C1 (centres undefined) | 15.2 | -0.193 | -2.27* | 57.7 | -0.739 | 617 | 257
O=C1c2ccccc2C(=O)N1CCOCCN1C(=O)c2ccccc2C1=O | -13.8 | -0.836 | -3.25* | 50.3 | 0.452 | 687 | 242
Cc1cccc2cc(COC(=O)c3ccccn3)c(=O)[nH]c12 | 1.0 | -0.756 | 0.717 | / | -0.00407 | / | /
CC(C)(C)n1nnnc1C(c1ccccc1)N1CCc2ccccc2C1 (centres undefined) | 7.3 | -0.69 | -12.1* | 23.7 | 0.00983 | 368* | 211
SMILES | AP ELISA ortho | D1 allo mod | M1 antag | Htt clearance | M1 ag | M1 antag confirm | mGluR4 antag
CS(=O)(=O)N(CCc1ccccc1)CC(=O)NCc1ccco1 | 10.0 | 0.202 | -0.36 | 26.5 | 0.369 | / | /
Cc1c(NC(=O)C(C)NCC2CCCO2)c(=O)n(-c2ccccc2)n1C (centres undefined) | / | / | / | -45.4 | / | / | /
Cc1onc(-c2c(F)cccc2Cl)c1C(=O)Nc1nnc(C2CC2)s1 | 11.0 | / | -4.12* | -16.8 | 1.14 | 481* | 223
Nc1ccc(CN2CCN(c3ccc4ccccc4n3)CC2)cc1 | 7.3 | -2.91 | -0.264 | / | -0.0698 | / | /
CCOC(=O)Nc1ccc2c(c1)N(C(=O)OC)c1ccccc1CC2 | 5.0 | -0.806 | 0.118 | 47.4 | -1.04 | / | /
COc1ccc(N(Cc2ccco2)C(=O)c2ccccc2F)cc1OC | -12.4 | -0.114 | 0.7 | -9.1 | 0.129 | / | /
CCc1ccc(CNC(=O)CN2C(=O)COc3ccccc32)cc1 | -0.8 | 0.21 | -0.344 | / | -0.788 | / | /
CCOC(=O)C1CCCc2c1[nH]c1c(C(=O)O)cccc21 (centres undefined) | -0.4 | -1.19 | 0.0967 | -21.1 | -0.443 | / | /
CS(=O)CSc1nc2c(cc1C#N)CCCC2 (centres undefined) | 5.3 | 0.502 | -9.31* | -9.6 | -0.198 | 260* | 203
COc1cccc(/C=C2/CN(C)CC3=C2OC(N)=C(C#N)C3c2cccc(OC)c2)c1 (centres undefined) | 15.7 | / | 0.344 | -1.7 | 0.0772 | / | /
O=C(CCCn1c(=O)oc2ccccc21)N1CCc2ccccc2C1 | 12.3 | 1.03 | 0.333 | 41.1 | 1.3 | / | /
COc1ccccc1-c1c(C)nn2c(N3CCCCCC3)cc(C)nc12 | 17.2 | -1.79 | -2.53* | / | -0.445 | 624 | 207
CCOc1ccc(C2=Nn3c(nnc3-c3ccccn3)SC2)cc1 | / | / | -3.15* | 12.0 | 1.36 | 653 | 234
Oc1c(C(c2ccccc2)N2CCc3ccccc3C2)sc2ncnn12 (centres undefined) | -7.2 | 0.0819 | -0.315 | -5.2 | -0.941 | / | /
CCn1c(C(=O)NCCCN2CCc3ccccc3C2)cc2sccc21 | 10.6 | / | -3.63* | / | 0.172 | 492* | 233
O=C(CCS(=O)(=O)c1cccc2nonc12)N1CCN(c2ccc(F)cc2)CC1 | 13.3 | -0.108 | -6.86* | / | 0.0405 | 622 | 303
COc1cc2c(cc1OC)CN(Cc1ccc(OC)c(C)c1OC)CC2 | -7.7 | -0.335 | -3.39* | / | -1.75 | 406* | 274
CCCCCOC(=O)CSc1nc2c(c(=O)[nH]c(=O)n2C)n1Cc1ccc(Cl)cc1 | 18.3 | 0.107 | 0.184 | -25.9 | 0.446 | / | /
O=C(Cn1c(C(=O)NCCCN2CCOCC2)cc2sccc21)c1ccccc1 | 5.8 | / | -1.49 | / | -0.0363 | / | /
CCOc1ccc(-c2nnc(-c3snc(-c4ccc(F)cc4)c3N=CN(C)C)o2)cc1 | -5.4 | -0.289 | 0.184 | / | 0.026 | / | /
Cc1cc(C)n(-c2nc(SCC(=O)NCC3CCCO3)c3c4c(sc3n2)CCCC4)n1 (centres undefined) | -2.9 | -0.0541 | -0.203 | / | -0.543 | / | /
